Peptide text beside a SMILES is read from it. * marks the point of attachment. X1 = O=C(c1ccc(Oc2ccc3c4nc5nc(nc6[nH]c(nc7nc(nc([nH]4)c3c2)-c2ccccc2-7)c2ccccc62)-c2ccccc2-5)cc1)*
How the values were obtained:
[1] = reference standard in DMF; cited from earlier work
[2] = reference standard in DMF; cited from earlier work; remark: listed apart in the source
[3] = Solubility and aggregation state; assay type: physicochemical; conditions: 2 μM in DMF and in PBS with 0.01% Tween 80 (v/v); intense, sharp Q band at 672 nm (DMF) or 680 nm (PBS); UV-Vis
[4] = test system: HT29 human colorectal adenocarcinoma cells; assay: Cellular uptake by confocal fluorescence microscopy; assay type: cell-based; conditions: 2 μM for 10 min at 37 °C, then 6 h in drug-free medium at 4 °C
Summary of the method: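 HT29 cells (about 2 × 10^5, RPMI with 10% FBS) were seeded on confocal dishes and left overnight at 37 °C, 5% CO2. They were exposed to 2 μM test compound for 10 min at 37 °C, washed three times with PBS, then held in drug-free medium for 6 h at 4 °C or 37 °C. Bright-field and fluorescence images were taken by confocal microscopy.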

HT29 cells [5] = assay: Photocytotoxicity, MTT assay; assay type: cell-based, human; conditions: absence of light, both incubation conditions
Summary of the method: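 HT29 cells (1 × 10^4 per well) were plated overnight. A DMSO stock of test compound was diluted in medium and applied for 10 min at 37 °C. Cells were rinsed with PBS, refed, and held 0 or 6 h with no red-light illumination. MTT (3 mg mL−1 in PBS) was added for 4 h, DMSO added, and A490 read. Viability is relative to compound-free control wells, averaged over 4 data points.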

HT29 cells [6] = assay: Annexin V-GFP/PI costaining assay; assay type: cell-based, human; conditions: 0.5 μM for 10 min
[7] = In vivo biodistribution by near-infrared fluorescence imaging; set-up: species or system mouse; conditions: mouse, in vivo, iv, 20 nmol
Summary of the method: (§1)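 Female Balb/c nude mice (20–25 g) carried subcutaneous HT29 tumours on the back (about 1 × 10^7 cells in HBSS) grown to 60–100 mm3. They received 20 nmol test compound in water with 1% DMSO by tail-vein injection. NIR imaging (ex 680 nm, em ≥700 nm) ran from pre-dose to 48 h. At 48 h, tumour, heart, lung, spleen, kidney and liver were assayed for fluorescence per unit area and reported as tumour/organ ratio. Data are mean ± SD, n = 4.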

[8] = test system: HT29 tumour-bearing nude mice; assay: as above; set-up: species or system mouse; conditions: 20 nmol intravenous; for Fluorescence intensity in the tumour area over time: imaged over 48 h, four mice per conjugate
Summary of the method: as §1

[9] = test system: A431 human epidermoid carcinoma cells; conditions: read-out: IC50 (photocytotoxicity); cited from earlier work

In the case of `[Zn+2].c1ccc2c(c1)-c1nc-2nc2[n-]c(nc3nc([n-]c4nc(n1)-c1ccccc1-4)-c1ccccc1-3)c1ccccc21` [ZnPc, zinc(II) phthalocyanine], the “Fluorescence quantum yield ΦF” value [1] is given as 0.28 and the “Singlet oxygen quantum yield ΦΔ” value [2] is given as 0.56.

With `N=C(N)NCCC[C@H](NC(=O)[C@@H](N)CCC(N)=O)C(=O)N[C@@H](Cc1c[nH]cn1)C(=O)N[C@@H](CCCCN)C(=O)N1CCC[C@H]1C(=O)N[C@@H](CCCNC(=N)N)C(=O)N[C@@H](CCC(=O)O)C(=O)NCC(=O)NCC(=O)NCC(=O)NCC(=O)N[C@@H](CO)C(=O)N[C@@H](CCCCNC(=O)c1ccc(Oc2ccc3c4nc5nc(nc6[nH]c(nc7nc(nc([nH]4)c3c2)-c2ccccc2-7)c2ccccc62)-c2ccccc2-5)cc1)C(N)=O` [compound 4] (H-QRHKPREGGGGSK(X1)-NH2) the “Solubility and aggregation state from the Q band” value [3] was “soluble and remained non-aggregated in both media”, the “Internalisation on post-incubation at 4 °C” value [4] was “internalisation was not significant” and the Dark toxicity (HT29 cells [5]) was “did not show significant dark toxicity”. For the same compound, the “Cell-death pathway, PDT effect on the cell membrane” value (HT29 cells [6]; irradiated immediately (λ > 610 nm, 18 mW cm^-2, 20 min)) was “cell necrosis”, the “Cell-death pathway, PDT effect after internalisation” value (HT29 cells [6]; then 6 h post-incubation before irradiation (λ > 610 nm, 18 mW cm^-2, 20 min)) was “mainly through apoptosis” and the tissue to tissue ratio at 48 h [7] was less than 1. The “Fluorescence intensity in the tumour area over time” value [8] was “increased along with time”.

In the case of EPRQRHKGGGGSK [compound 5], the “Tumour selectivity (tumour/organ ratio) compared with conjugate 4” value ([8]; ex vivo at 48 h, four mice) is reported as “consistently lower for all the organs” and the “Fluorescence intensity in the tumour area over time” value [8] is reported as “remained weak throughout the period”.

For GYHWYGYTPQNVI [GE11 conjugate], the IC50 [9] is given as 14 µM.

— publication PMC9065697 (RSC Advances, 2019)
